TAAR1 agonist = human TAAR1 agonism; Q96RJ0; CHO RD-HGA16 TAAR1, Fluo-8 calcium fluorescence; vehicle wells 0%, saturating PEA agonist 100%; activation, % at 3 µM; actives 0.99% (n = 360,000);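 active = activation above the mean activation of all test compounds in the run plus 3 SD, cut at about 38% in these data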
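System: CHO-derived RD-HGA16 cells with stable Gα16 and human TAAR1. Times: 17-24 h plating, Fluo-8 75 min 37 °C, 30 min RT. Measured by: calcium-sensitive Fluo-8 signal, excitation 470-495, emission 515-575 nm. Read-out basis: % activation relative to PEA EC100 response. Control set: DMSO and PEA EC100. Repeats: no replicates (n 1).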
CHO parental Ca = counter-screen for OX1R antagonists: effect in parental CHO cells. parental CHO-K1, ATP-induced calcium, Fluo-8 fluorescence. inhibition, % at 5.6 µM. actives 0.63% (n = 330,000);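 active = inhibition above that plate's mean sample inhibition plus 3 SD, cut at about 26% in these data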
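test system = CHO parental line | reagent = ATP stimulus | measured by = intracellular calcium via Fluo-8 no-wash fluorescent dye | control set = ATP and no-ATP DMSO wells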
OX1R antag-1 = blocks the human orexin 1 receptor; O43613; CHO/OX1R cells, Fluo-8 calcium fluorescence, orexin A; inhibition, % at 5 µM; actives 0.43% (n = 330,000); AID 434989;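 active = inhibition above its plate's threshold, mean inhibition of all tested compounds on the plate plus 3 SD, cut at about 37% in these data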
TAAR1 antagonist = human TAAR1 antagonism; Q96RJ0; CHO RD-HGA16 TAAR1, Fluo-8 calcium fluorescence, antagonist; inhibition, % at 3 µM; actives 1.5% (n = 360,000); AID 624466;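 active = inhibition above a per-plate cutoff, the mean inhibition of test compounds on that plate plus 3 SD, cut at about 49% in these data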
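Material: RD-HGA16 CHO cells with stable hTAAR1 and Gα16; Dosing: single nominal final test compound concentration of 3 µM; Schedule: seeding 17-24 h prior, 75-min 37 °C, 30-min RT dye loading; Detection: kinetic Fluo-8 calcium fluorescence measurement; Measure: % inhibition from peak post-agonist over basal fluorescence ratio; Benchmarks: vehicle and agonist controls.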
OX1R antag-2 = OX1R (human) antagonism; OX1R-expressing cells, FRET antagonist read-out; inhibition, % at 6.6 µM; actives 1.8% (n = 330,000); AID 485270; in the data active = inhibition mostly above about 38%, no sharp cut-off; inactive = mostly below about 40%
GalR3 antagonist = human GalR3 antagonism; HEK293 GalR3-CNG cAMP membrane potential fluorescence; galR3 body fused to GalR1 C-terminus; inhibition, % at 3 µM; actives 0.44% (n = 360,000); O60755;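 active = inhibition above the screen-wide average plus 3 SD, cut at about 13% in these data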;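 also: forskolin and galanin both at EC90 stimulate the cells; cAMP rise reported by CNG channel membrane potential dye signal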
Target sequence (O60755 1-299 limits assumed): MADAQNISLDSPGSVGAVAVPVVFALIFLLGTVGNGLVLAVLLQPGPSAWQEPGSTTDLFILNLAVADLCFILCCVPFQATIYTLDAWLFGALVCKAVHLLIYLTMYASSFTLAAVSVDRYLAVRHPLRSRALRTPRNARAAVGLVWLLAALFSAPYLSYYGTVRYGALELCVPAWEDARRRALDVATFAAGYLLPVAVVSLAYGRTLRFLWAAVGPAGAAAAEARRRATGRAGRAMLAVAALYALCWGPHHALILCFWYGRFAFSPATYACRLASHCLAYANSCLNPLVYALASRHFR
TAAR1 nonsel count = counter-screen for TAAR1 antagonists: nonselective antagonists. shares compounds with TAAR1 antagonist. counterscreen cell line, calcium fluorescence, antagonist mode. inhibition, % at 3 µM. actives 77% (n = 2,400); in the data active = inhibition above about 22%;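 also: CHO-Ga16 host cells stimulated with ATP at an EC80 level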
TAAR1 ant conf = human TAAR1 antagonism, confirmed; shares compounds with TAAR1 antagonist; TAAR1-expressing cells, fluorescence antagonist read-out; inhibition, % at 3 µM; actives 40% (n = 2,400); AID 651785; in the data active = inhibition above about 49%;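 also: CHO-Ga16 host cells challenged with agonist PEA near its EC80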
Ga16 nonsel ag = counter-screen for TAAR1 antagonists: nonselective Ga16 agonists; actives 18% (n = 2,400); AID 651953; shares compounds with TAAR1 antagonist; activation, % at 3 µM; Ga16-expressing cells, calcium fluorescence, agonist counterscreen; in the data active = activation above about 12%
TAAR1 ag count = TAAR1 agonism, antagonist counter-screen; shares compounds with TAAR1 antagonist; hTAAR1 cell line, fluorescence activation, agonist mode; activation, % at 3 µM; actives 2% (n = 2,400); AID 651955; in the data active = activation above about 37%;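 also: CHO cells stably expressing TAAR1 with calcium dye readout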
Hits are given with their value; i = inactive; nt = no result given. In the library only some 4.3% were active in any assay of this set; here they are far more common.

SMILES	TAAR1 agonist	CHO parental Ca	OX1R antag-1	TAAR1 antagonist	OX1R antag-2	GalR3 antagonist	TAAR1 nonsel count	TAAR1 ant conf	Ga16 nonsel ag	TAAR1 ag count
CCOc1ccc(/C=C2\SC(=O)N(CCNC(=O)C3COc4ccccc4O3)C2=O)cc1OC (configuration not stated)	i	i	i	77.9	i	i	35.0	i	i	i
CC(=O)N1[C@H](C)C=C[C@]1(Cc1ccccc1)C(=O)NCCN1CCOCC1	i	i	i	i	i	i	nt	nt	nt	nt
COCCCNc1ncnc2ccc(C)cc12	i	i	i	i	i	i	nt	nt	nt	nt
C=CC[C@H](CC(=O)N(CCO)Cc1ccccc1)C(=O)N[C@@H](COC(=O)[C@H](CC=C)CC(=O)OC(C)(C)C)Cc1c[nH]c2ccccc12	i	i	i	69.3	i	i	30.1	i	i	i
CC(=O)c1ccc(N2CCN(C(=O)CCCn3c(=O)[nH]c4ccc(Br)cc4c3=O)CC2)cc1	i	i	i	67	i	i	37	54	i	i
Clc1ccccc1-c1cnc2sc(NCc3ccc4c(c3)OCO4)nn12	i	nt	nt	i	nt	i	nt	nt	nt	nt
c1cc(-c2cc3nc(NC4CCCCC4)ccn3n2)ccc1OCCN1CCOCC1	i	nt	nt	61	nt	i	24	i	i	i
O=C(CN(c1cccc(C(F)(F)F)c1)S(=O)(=O)c1ccc(Cl)c([N+](=O)[O-])c1)NCc1ccccc1	i	i	i	i	i	i	nt	nt	nt	nt
C=CCN1C[C@H](COC(=O)c2cccc(OC)c2)Oc2cccc(F)c2S1(=O)=O	i	nt	nt	79	nt	i	41	56	12	i
O=C(OCc1ccccc1)/C(=C/c1cccc(Br)c1)NC(=O)c1ccco1	i	i	i	i	i	i	nt	nt	nt	nt
CN(C)c1cccc(C(=O)OCc2cc(=O)oc3cc(O)ccc23)c1	i	i	i	i	i	i	nt	nt	nt	nt
CCOC(=O)C1CCN(C(=O)c2ccc(OC3CCN(C(=O)COC)CC3)cc2)CC1	i	nt	nt	i	nt	i	nt	nt	nt	nt
Cc1ccc(S(=O)(=O)NN2C(=O)c3ccccc3NC2c2ccccc2O)cc1 (configuration not stated)	i	i	i	i	i	i	nt	nt	nt	nt
COc1ccc(/C=N/NC(=O)c2ccccc2OCc2ccccc2)c(OC)c1	i	i	i	49.4	i	i	i	i	i	i
O=C(Cc1c[nH]c2ccccc12)Nc1ccc(Nc2cccnc2)c(-c2ccc(-c3ccccc3)cc2F)c1	i	nt	nt	58.2	nt	i	32.9	i	i	i
CC(C)N1CC(C(=O)Nc2cc(Cl)cc(Cl)c2)CC1=O (configuration not stated)	i	i	i	i	i	i	nt	nt	nt	nt
CC1(C)c2[nH]c3ccccc3c2C[C@@H]2C(=O)N(Cc3ccc(F)cc3)C(=O)N21	i	i	i	67.5	i	i	34.0	49.5	i	i
O=C(Nc1ccc(-c2nnc(-c3ccco3)o2)cc1)C(c1ccccc1)c1ccccc1	i	i	i	74	i	i	32	i	i	i
C#CCOc1ccccc1/C=N/NC(=O)c1ccccc1OCc1ccccc1	i	i	i	55.9	i	i	i	i	i	i
Cc1cccc(N2CCN(C(=O)c3nn(C)c4c3CS(=O)(=O)c3ccccc3-4)CC2C)c1 (configuration not stated)	i	i	i	52.6	i	i	30.8	i	i	i
O=C(/C=C/c1ccc(F)cc1)NC(=S)Nc1ccccc1O	i	nt	nt	i	nt	i	nt	nt	nt	nt

Screening data: PubChem, The Scripps Research Institute Molecular Screening Center
